Experimental data reported in article PMC5989829 (Acta Pharmaceutica Sinica. B, 2017).
Like-named read-outs stand apart in the source and are kept apart here.

Tests used:
[1] = tested on: calf-thymus DNA (CT-DNA); conditions: cited from earlier work
[2] = tested on: calf-thymus DNA (CT-DNA); experiment: UV–vis spectroscopic study of interaction with CT-DNA; format: binding; conditions: 25 °C, increasing CT-DNA
[3] = human, even pregnant women and newborn babies, cited from earlier work
[4] = tested on: necrotic muscle; experiment: Self-blocking experiment in muscular necrosis model rats; format: in vivo, rat; conditions: 24 h
[5] = tested on: calf-thymus DNA (CT-DNA); experiment: Competitive study with ethidium bromide on CT-DNA; format: binding
In short: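 CT-DNA prepared in 5 mmol/L Tris-HCl/50 mmol/L NaCl, pH 7.4, stirred at 4 °C for three days; concentration set by A260 (ε=6600 L/mol.cm). Test compound (stock 6.0×10−4 mol/L) titrated into 2.5 mL CT-DNA–ethidium bromide (CT-DNA 6.0×10−5 mol/L) to ratios 0 to 7/30. Fluorescence read at 25 °C, λex 530/λem 604 nm. Ksv from Stern–Volmer fit of I0/I versus compound concentration.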

[6] = tested on: A549 cells; experiment: Fluorescence microscopy of necrotic and viable A549 cells; format: cell-based, human; conditions: 50 μmol/L, 30 min, co-staining with Hoechst 33342 and PI
[7] = tested on: A549 necrotic cells; experiment: Nuclear extraction from necrotic A549 cells incubated with tracer; format: cell-based, human; conditions: 50 μmol/L
[8] = tested on: necrotic liver and necrotic muscle; experiment: Fluorescence microscopy of liver and muscle cryostat slices from model rats; format: in vivo, rat; conditions: i.v. 2.0 mg/kg, 12 h to 8 days, λex=620 nm, λem=680 nm
[9] = cited from earlier work; for Water solubility: must be dissolved in organic solvents such as DMSO
[10] = Water solubility; format: physicochemical; conditions: can be dissolved in PBS or saline
[11] = In vitro stability of the radiotracer in rat serum; format: in vitro ADME; conditions: stored in rat serum at 37 °C, up to 8 days
In short: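 Radiolabelled test compound mixed with rat serum (1:9 volume ratio) and kept at 37 °C. Sampled at 0.5, 4 h, 1, 2, 3 and 8 day. Label integrity assessed by TLC.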

[12] = tested on: necrotic liver and necrotic muscle; format: in vivo, rat
[13] = Pharmacokinetics; format: in vivo, rat; conditions: normal rats, i.v. 14.8 MBq/kg in PBS, non-compartmental, mean±SD, n=6
In short: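 Six healthy rats dosed i.v. with radiolabelled test compound (14.8 MBq/kg) in PBS. 10 μL tail-slit blood samples drawn at 5, 10, 30 min and 1, 2, 4, 6, 8, 12, 24, 48 h. Samples γ-counted with decay and background correction and expressed as MBq per liter. Parameters derived by non-compartmental analysis; mean±SD.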

[14] = tested on: necrotic liver and necrotic muscle; experiment: Autoradiography of necrotic/normal liver and partially necrotic muscle sections; format: in vivo, rat; conditions: 24 h after intravenous injection
In short: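 Rats (male SD, 260–280 g) on 0.1% KI drinking water from 3 days before study. Liver necrosis: right-lobe hilum clamped 3 h, then reperfused; muscle necrosis induced with absolute ethanol. Labelled test compound (14.8 MBq/kg, 2.0 mg/kg) in PBS given i.v. via tail vein; sacrifice at 12, 24, 72 h, 8 day (n=5 each). Frozen 30 μm sections cut at −20 °C, 3 h phosphor-screen exposure, then H&E for co-localization.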

[15] = γ counting, 24 h after i.v. 14.8 MBq/kg, model rats

Nc1ccc2c(c1)C(=O)c1ccccc1C2=O [2-aminoanthraquin]
Binding constant with CT-DNA [1]: 1.25×10^3 L/(mol/L)

Cc1cc(-c2ccc(/N=N/c3ccc4c(S(=O)(=O)O)cc(S(=O)(=O)O)c(N)c4c3O)c(C)c2)ccc1/N=N/c1ccc2c(S(=O)(=O)O)cc(S(=O)(=O)O)c(N)c2c1O [EB, Evans blue]
Change of UV–vis absorption bands on addition of CT-DNA [2]: significant hypochromism accompanied with a red shift
Adverse reactions in clinical use ([3]; ref 24, 25): without adverse reactions
Adverse reactions in clinical use ([3]; ref 41, 42): without any adverse reactions
Radioactivity of ^131I-EB in necrotic muscle blocked ([4]; 10 mg/kg EB): about 65%
Ksv (Stern–Volmer quenching constant; binding constant with CT-DNA) ([5]; CT-DNA-ethidium bromide displacement, 25 °C, λex=530 nm): 5.08×10^5 L/(mol/L)
Binding constant with CT-DNA relative to 2-aminoanthraquin ([5]; EB versus 2-aminoanthraquin): 400 times
Cellular localisation [6]: specifically located in the nuclei of necrotic cell
Uptake in necrotic cell nuclei ([7]; 15 min incubation): 82.3%
Uptake in necrotic cell nuclei ([7]; 2 h incubation): 79.2%
Retention in necrotic tissues by fluorescence microscopy [8]: Selective retention of EB in necrotic tissues up to 8 days

Cc1cc(O)c2c(=O)c3c(O)cc(O)c4c5c(O)cc(O)c6c(=O)c7c(O)cc(C)c8c1c2c(c34)c(c78)c65 [Hyp, Hypericin]
Solubility [9]: nearly insoluble in water and most nonpolar solvents

^131I-evans blue [^131I-EB]
Water solubility [10]: highly water-soluble
In vitro stability (radiolabeling stability by TLC) [11]: over 90%
Uptake in necrotic muscle ([4]; coinjected with excessive cold EB (10 mg/kg), n=3, P<0.01): 0.47±0.07 %ID/g
Uptake in necrotic muscle ([4]; non-blocking group, n=3): 1.35±0.22 %ID/g
Time of highest uptake in necrotic liver and muscle ([12]; time points 12, 24, 72 h and 8 day): 24 h
Time of highest radioactivity in normal tissue ([12]; time points 12, 24, 72 h and 8 day, especially normal liver, spleen, kidney): 12 h
Ratio of uptake in necrotic muscle to normal muscle ([12]; γ counting, 8th day after i.v. 14.8 MBq/kg, model rats): 7.43 times
Radioactivity ratio of necrotic to viable (normal) liver [12, 15]: 3.41
Radioactivity ratio of necrotic to viable (normal) muscle [12, 15]: 11.82
AUC0–t [13]: 564.82±27.55 MBq/L ·h
AUC0–∞ [13]: 737.28±62.32 MBq/L ·h
CLz (clearance) [13]: 0.35 ± 0.067 mL/min/kg
Cmax (peak concentration) [13]: 96.84±10.05 MBq/L
Tmax (peak time) [13]: 4.98 ± 0 min
t1/2z (elimination half-life) [13]: 24.40 ± 3.64 h
Uptake in necrotic cell nuclei ([7]; 15 min incubation): 82.3%
Uptake in necrotic cell nuclei ([7]; 2 h incubation): 79.2%
Radioactivity ratio of necrotic to normal liver [14]: 4.26
Radioactivity ratio of necrotic to normal muscle [14]: 10.2

^131I-hypericin
Water solubility [9]: water-insoluble

^131I-sennidin A
Water solubility [9]: water-insoluble
